Measured values reported in ChEMBL document CHEMBL4732187, “Tetrahydroindazole inhibitors of CDK2/cyclin complexes” (Eur J Med Chem, 2021).
pIC50: −log10 of the molar value. Blank lines part the entries; values can stand above or below the compound they belong to. The source made the active and inactive calls. The rule behind the calls is not given here.

Legend:
[1] = target: Cyclin-dependent kinase 5/CDK5 activator 1 (Homo sapiens) (UniProt Q00535+Q15078); test: Inhibition of CDK5/p25 (unknown origin) at 1 uM using histone H1 as substrate preincubated for 20 mins followed by 33P-ATP addition and measured after 2 hrs by filter binding method; assay type: protein-complex assay
Cyclin-dependent kinase 5/CDK5 activator 1 (Homo sapiens), sequence (Q00535 whole entry): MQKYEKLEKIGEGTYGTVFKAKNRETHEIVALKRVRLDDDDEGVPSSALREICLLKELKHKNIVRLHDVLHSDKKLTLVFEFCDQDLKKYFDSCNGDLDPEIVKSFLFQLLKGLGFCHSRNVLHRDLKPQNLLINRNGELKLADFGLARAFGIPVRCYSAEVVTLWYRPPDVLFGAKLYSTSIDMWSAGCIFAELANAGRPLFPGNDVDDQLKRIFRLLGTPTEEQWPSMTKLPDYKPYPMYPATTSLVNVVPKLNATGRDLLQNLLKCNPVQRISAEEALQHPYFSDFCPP
Cyclin-dependent kinase 5/CDK5 activator 1 (Homo sapiens), sequence (Q15078 99-307 partner limits assumed): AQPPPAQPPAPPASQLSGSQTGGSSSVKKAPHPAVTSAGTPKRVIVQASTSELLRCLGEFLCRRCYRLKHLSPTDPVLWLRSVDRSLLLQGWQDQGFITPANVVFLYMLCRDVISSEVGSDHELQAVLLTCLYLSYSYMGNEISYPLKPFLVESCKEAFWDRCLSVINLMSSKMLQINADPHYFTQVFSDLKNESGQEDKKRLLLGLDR
How it was run: (§1)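 Radiometric filter-binding kinase assay at 10 μM ATP in pH 7.5 HEPES buffer with MgCl₂, EGTA, Brij35, BSA, Na₃VO₄, DTT and 1% DMSO. Compound was preincubated with kinase for 20 min at rt, then ³³P-ATP was added and the reaction ran 2 h at rt. Substrate was histone H1 at 20 μM, except myelin basic protein at 20 μM for CDK7/cyclin H and a peptide at 20 μM for CDK9/cyclin T1. Single dose, in duplicate.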

[2] = target: CDK2/Cyclin O (Homo sapiens) (UniProt P24941+P22674); test: Inhibition of CDK1/Cyclin-O (unknown origin) at 1 uM using histone H1 as substrate preincubated for 20 mins followed by 33P-ATP addition and measured after 2 hrs by filter binding method; assay type: protein-complex assay; how it was run: as §1
[3] = target: CDK2/Cyclin A1 (Homo sapiens) (UniProt P24941+P78396); test: Inhibition of CDK2/Cyclin A1 (unknown origin) at 1 uM using histone H1 as substrate preincubated for 20 mins followed by 33P-ATP addition and measured after 2 hrs by filter binding method; assay type: protein-complex assay; how it was run: as §1
[4] = target: CDK3/Cyclin E (Homo sapiens) (UniProt P24864+Q00526); test: Inhibition of CDK3/Cyclin E (unknown origin) at 1 uM using histone H1 as substrate preincubated for 20 mins followed by 33P-ATP addition and measured after 2 hrs by filter binding method; assay type: protein-complex assay; how it was run: as §1
CDK3/Cyclin E (Homo sapiens), sequence (P24864 whole entry, looked up): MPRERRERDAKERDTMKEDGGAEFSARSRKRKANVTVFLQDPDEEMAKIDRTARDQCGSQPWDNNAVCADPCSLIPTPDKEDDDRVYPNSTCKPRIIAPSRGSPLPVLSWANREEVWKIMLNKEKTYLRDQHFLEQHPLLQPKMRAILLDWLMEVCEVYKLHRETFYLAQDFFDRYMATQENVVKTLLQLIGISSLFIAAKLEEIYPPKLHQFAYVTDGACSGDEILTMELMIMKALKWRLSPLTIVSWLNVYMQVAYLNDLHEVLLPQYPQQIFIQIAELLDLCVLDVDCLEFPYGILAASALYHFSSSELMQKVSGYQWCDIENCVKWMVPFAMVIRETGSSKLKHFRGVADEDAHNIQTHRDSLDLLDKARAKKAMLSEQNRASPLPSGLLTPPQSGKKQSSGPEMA
CDK3/Cyclin E (Homo sapiens), sequence (Q00526 whole entry, looked up): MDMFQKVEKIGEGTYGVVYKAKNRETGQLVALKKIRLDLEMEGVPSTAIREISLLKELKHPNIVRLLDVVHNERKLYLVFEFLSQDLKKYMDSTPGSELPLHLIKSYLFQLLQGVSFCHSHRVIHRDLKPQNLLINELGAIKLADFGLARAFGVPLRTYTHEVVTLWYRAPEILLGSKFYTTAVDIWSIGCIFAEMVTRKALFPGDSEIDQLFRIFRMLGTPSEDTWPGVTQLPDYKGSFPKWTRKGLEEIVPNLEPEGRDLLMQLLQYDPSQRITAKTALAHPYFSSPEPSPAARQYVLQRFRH

[5] = target: Cyclin-dependent kinase 1/cyclin B1 (Homo sapiens) (UniProt P06493+P14635); test: Inhibition of CDK1/Cyclin B (unknown origin) at 1 uM using histone H1 as substrate preincubated for 20 mins followed by 33P-ATP addition and measured after 2 hrs by filter binding method; assay type: protein-complex assay; how it was run: as §1
Cyclin-dependent kinase 1/cyclin B1 (Homo sapiens), sequence (P06493 whole entry, looked up): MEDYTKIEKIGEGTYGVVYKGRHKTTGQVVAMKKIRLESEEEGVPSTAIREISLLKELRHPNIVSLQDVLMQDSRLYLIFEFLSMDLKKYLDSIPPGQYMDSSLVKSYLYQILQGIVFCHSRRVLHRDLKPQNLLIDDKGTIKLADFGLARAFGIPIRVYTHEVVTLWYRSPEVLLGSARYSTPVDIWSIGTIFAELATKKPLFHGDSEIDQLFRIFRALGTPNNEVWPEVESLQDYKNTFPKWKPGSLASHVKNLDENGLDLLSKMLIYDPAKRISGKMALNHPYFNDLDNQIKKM
Cyclin-dependent kinase 1/cyclin B1 (Homo sapiens), sequence (P14635 whole entry, looked up): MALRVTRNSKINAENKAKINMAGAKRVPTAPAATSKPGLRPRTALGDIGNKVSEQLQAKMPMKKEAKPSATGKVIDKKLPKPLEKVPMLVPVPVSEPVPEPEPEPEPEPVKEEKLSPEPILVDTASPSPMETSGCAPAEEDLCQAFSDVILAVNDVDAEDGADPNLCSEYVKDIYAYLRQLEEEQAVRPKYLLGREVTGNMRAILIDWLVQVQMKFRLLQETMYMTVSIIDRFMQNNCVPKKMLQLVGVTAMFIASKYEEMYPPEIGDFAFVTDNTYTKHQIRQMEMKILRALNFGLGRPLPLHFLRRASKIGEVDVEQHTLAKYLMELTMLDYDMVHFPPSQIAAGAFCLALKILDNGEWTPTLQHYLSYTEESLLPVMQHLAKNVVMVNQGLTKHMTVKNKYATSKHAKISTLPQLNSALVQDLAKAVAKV

[6] = species on record: Homo sapiens; test: Inhibition of CDK9/Cyclin T1 (unknown origin) at 1 uM using KTFCGTPEYLAPEVRREPRILSEEEQEMFRDFDYIAD as substrate preincubated for 20 mins followed by 33P-ATP addition and measured after 2 hrs by filter binding method; how it was run: as §1
[7] = target: CDK2/Cyclin A2 (Homo sapiens) (UniProt P24941+P20248); test: Inhibition of human N-terminal GST-tagged CDK2 (1 to 298 residues)/Cyclin A (174 to 432 residues) expressed in Escherichia coli Turner (DE3) cells assessed as reduction in ADP formation at 1 uM using PKTPKKAKKL as substrate by resorufin dye based fluorescence assay
[8] = target: Cyclin-dependent kinase 4/cyclin D1 (Homo sapiens) (UniProt P11802+P24385); test: Inhibition of CDK4/Cyclin D1 (unknown origin) at 1 uM using RB protein as substrate preincubated for 20 mins followed by 33P-ATP addition and measured after 2 hrs by filter binding method; assay type: protein-complex assay
How it was run: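 Radiometric filter-binding assay of CDK4/cyclin D1 using RB protein at 3 μM and ATP at 10 μM in pH 7.5 HEPES buffer with 1% DMSO. Compound was preincubated for 20 min at rt, then ³³P-ATP was added and the reaction ran 2 h at rt, with spotting on P81 paper. Single dose, in duplicate.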

[9] = target: CDK1/Cyclin A (Homo sapiens) (UniProt P06493+P20248); test: Inhibition of CDK1/CyclinA (unknown origin) at 1 uM using histone H1 as substrate preincubated for 20 mins followed by 33P-ATP addition and measured after 2 hrs by filter binding method; assay type: protein-complex assay; how it was run: as §1
CDK1/Cyclin A (Homo sapiens), sequence (P06493 whole entry, looked up): as the sequence (P06493 whole entry, looked up) above
CDK1/Cyclin A (Homo sapiens), sequence (P20248 whole entry, looked up): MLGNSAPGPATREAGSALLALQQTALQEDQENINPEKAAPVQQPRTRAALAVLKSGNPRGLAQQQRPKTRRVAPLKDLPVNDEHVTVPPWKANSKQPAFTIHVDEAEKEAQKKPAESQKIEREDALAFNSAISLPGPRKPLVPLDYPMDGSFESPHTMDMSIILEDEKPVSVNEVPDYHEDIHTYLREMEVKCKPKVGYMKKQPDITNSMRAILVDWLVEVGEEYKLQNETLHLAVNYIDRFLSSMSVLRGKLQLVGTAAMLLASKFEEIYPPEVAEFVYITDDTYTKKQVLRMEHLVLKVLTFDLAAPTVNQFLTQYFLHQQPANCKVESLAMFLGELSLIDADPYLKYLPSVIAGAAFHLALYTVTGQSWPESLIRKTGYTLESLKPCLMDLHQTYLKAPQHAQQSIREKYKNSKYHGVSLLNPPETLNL

[10] = target: Cyclin-dependent kinase 2/cyclin E1 (Homo sapiens) (UniProt P24864+P24941); test: Inhibition of CDK1/Cyclin E (unknown origin) at 1 uM using histone H1 as substrate preincubated for 20 mins followed by 33P-ATP addition and measured after 2 hrs by filter binding method; assay type: protein-complex assay; how it was run: as §1
[11] = target: Cyclin-dependent kinase 7/ cyclin H (Homo sapiens) (UniProt P51946+P50613); test: Inhibition of CDK7/Cyclin H (unknown origin) at 1 uM using myelin basic protein as substrate preincubated for 20 mins followed by 33P-ATP addition and measured after 2 hrs by filter binding method; assay type: protein-complex assay; how it was run: as §1
[12] = target: CDK6/cyclin D1 (Homo sapiens) (UniProt P24385+Q00534); test: Inhibition of CDK6/Cyclin D1 (unknown origin) at 1 uM using RB protein as substrate preincubated for 20 mins followed by 33P-ATP addition and measured after 2 hrs by filter binding method
[13] = Efflux ratio of apparent permeability across basolateral to apical side over apical to basolateral side in MDCK cells at 1 uM after 2 hrs by LC-MS/MS analysis; assay type: ADME, cell-based, Canis lupus familiaris; conditions: dog
How it was run: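 MDCK monolayers washed twice with pre-warmed HBSS (10 mM HEPES, pH 7.4) and equilibrated 30 min at 37 °C. 1 μM working solution (0.5% DMSO final) added to apical or basolateral donor side, 37 °C for 2 h, run in duplicate. Donor and receiver samples quenched in cold methanol with internal standards and quantified by LC-MS/MS. Monolayer integrity checked by Lucifer Yellow (100 μM) leakage.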

[14] = target: CDK2/Cyclin O (Homo sapiens, UniProt P22674+P24941); test: Inhibition of CDK2/Cyclin-O (unknown origin) using histone H1 as substrate preincubated for 20 mins followed by 33P-ATP addition and measured after 2 hrs by filter binding method; assay type: protein-complex assay
[15] = target: CDK2/Cyclin A2 (Homo sapiens, UniProt P24941); test: Inhibition of human N-terminal GST-tagged CDK2 (1 to 298 residues)/Cyclin A (174 to 432 residues) expressed in Escherichia coli Turner (DE3) cells assessed as reduction in ADP formation using PKTPKKAKKL as substrate by resorufin dye based fluorescence assay
[16] = target: CDK2/Cyclin A1 (Homo sapiens, UniProt P24941); test: Inhibition of CDK2/Cyclin A1 (unknown origin) using histone H1 as substrate preincubated for 20 mins followed by 33P-ATP addition and measured after 2 hrs by filter binding method; assay type: protein-complex assay
[17] = Apparent permeability across basolateral to apical side in MDCK cells at 1 uM after 2 hrs by LC-MS/MS analysis; assay type: ADME, cell-based, Canis lupus familiaris; conditions: dog
How it was run: (§2)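 MDCK monolayers were washed twice with pre-warmed HBSS (10 mM HEPES, pH 7.4) and equilibrated for 30 min at 37 °C. Compound at 1 μM in HBSS (0.5% DMSO final) was added to the apical or the basolateral donor side. After 2 h at 37 °C, donor and receiver samples were quenched in cold methanol with internal standards and analysed by LC-MS/MS. Runs were in duplicate; 100 μM Lucifer Yellow checked monolayer integrity.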

[18] = Apparent permeability across apical to basolateral side in MDCK cells at 1 uM after 2 hrs by LC-MS/MS analysis; assay type: ADME, cell-based, Canis lupus familiaris; conditions: dog; how it was run: as §2
[19] = Permeability across apical to basolateral side in MDCK cells assessed as drug recovery at 1 uM after 2 hrs by LC-MS/MS analysis; assay type: ADME, cell-based, Canis lupus familiaris; conditions: dog; how it was run: as §2
[20] = Permeability across basolateral to apical side in MDCK cells at 1 uM after 2 hrs by LC-MS/MS analysis; assay type: ADME, cell-based, Canis lupus familiaris; conditions: dog; how it was run: as §2
[21] = tested on: MCF7; test: Antiproliferative activity against human MCF7 cells assessed as reduction in cell viability up to 200 uM after 72 hrs by alamarBlue assay; assay type: functional, cell-based; conditions: dose microM <=200, time 72.0 hrs
How it was run: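 MCF-7 cells seeded at 5000 per well and incubated overnight at 37 °C, 5% CO₂, then exposed to 8 concentrations from 0.00256 μM to 200 μM for 72 h. alamarBlue was then added and incubated 90 min at 37 °C. Proliferating cells were read by fluorescence (ex 530 nm, em 590 nm). Staurosporine served as positive control.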

[22] = target: Heat shock protein HSP90 (Homo sapiens) (UniProt P07900+P08238); test: Inhibition of HSP90 (unknown origin); assay type: protein assay
[23] = target: Cyclin-dependent kinase 2/cyclin E1 (Homo sapiens, UniProt P24941); test: Inhibition of CDK2/Cyclin E (unknown origin) using histone H1 as substrate preincubated for 20 mins followed by 33P-ATP addition and measured after 2 hrs by filter binding method; assay type: protein-complex assay

- inhibition [1]: inactive
- inhibition [2]: inactive
- inhibition [3]: inactive
- inhibition [4]: inactive
- inhibition [5]: inactive
- inhibition [6]: inactive
- inhibition [7]: inactive
- inhibition [8]: inactive
- inhibition [9]: inactive
- inhibition [10]: inactive
- inhibition [11]: inactive
- inhibition [12]: inactive
SMILES: Cc1nn(-c2ccccn2)c2c1C(=O)CC(C)C2Br (cis isomer)

SMILES: Cc1nn(-c2ccccn2)c2c1C(=O)CC(C)(C)C2Br (stereo not drawn)
- Ratio [13]: 0.47
- pIC50 [14]: 6.97
- pIC50 [15]: 5.59
- pIC50 [16]: 6.87
- Papp B→A at 2 h, 1 µM [17]: 9.52 ×10⁻⁶ cm/s
- Papp A→B at 2 h, 1 µM [18]: 20.1 ×10⁻⁶ cm/s
- Drug recovery [19]: 52.4%
- Drug recovery [20]: 49.8%
- Activity [21]: inactive
- inhibition [22]: inactive
- pIC50 [23]: 7.56
